Active and inactive are the calls of the source. No cut-off for these calls is given here.
Assays:
HepG2 [1] = experiment: Cytotoxicity against human HepG2 cells by MTT assay; assay type: functional, cell-based
RAW264.7 [2] = experiment: Inhibition of LPS-induced iNOS expression in mouse RAW264.7 cells at 10 uM by immunoblot analysis relative to control; assay type: functional
Method in brief: (§1)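 Murine RAW 264.7 macrophages were grown in DMEM with 10% heat-inactivated FBS at 37 °C and 5% CO2. Test agent (10 µM) was added 5 min before LPS (0.01 µg/mL), followed by 16 h incubation. Lysates were cleared at 20000g, and equal protein was run on SDS-PAGE and PVDF. Blots used anti-iNOS or anti-COX-2 (1:1000, 180 min RT), ECL, and a β-actin reprobe. Densitometry was expressed relative to LPS-alone (100%), as mean ± SEM, n = 6.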

HepG2 [3] = experiment: Cytotoxicity against human HepG2 cells at 20 ug/mL by MTT assay; assay type: functional; details: read-out: GI
[4] = Cytotoxicity against human MDA-MB-23 cells by MTT assay; assay type: functional, cell-based
A549 [5] = experiment: Cytotoxicity against human A549 cells by MTT assay; assay type: functional, cell-based
RAW264.7 [6] = experiment: Inhibition of LPS-induced COX2 expression in mouse RAW264.7 cells at 10 uM by immunoblot analysis relative to control; assay type: functional; method in brief: as §1
A549 [7] = experiment: Cytotoxicity against human A549 cells at 20 ug/mL by MTT assay; assay type: functional; details: read-out: GI
MCF7 [8] = experiment: Cytotoxicity against human MCF7 cells at 20 ug/mL by MTT assay; assay type: functional; details: read-out: GI
MCF7 [9] = experiment: Cytotoxicity against human MCF7 cells by MTT assay; assay type: functional, cell-based
A549 [10] = experiment: Cytotoxicity against human A549 cells at 0.5 ug/mL by MTT assay; assay type: functional; details: read-out: GI
MCF7 [11] = experiment: Cytotoxicity against human MCF7 cells at 0.5 ug/mL by MTT assay; assay type: functional; details: read-out: GI
HepG2 [12] = experiment: Cytotoxicity against human HepG2 cells at 0.5 ug/mL by MTT assay; assay type: functional; details: read-out: GI
[13] = Cytotoxicity against human MDA-MB-23 cells at 0.5 ug/mL by MTT assay; assay type: functional; details: read-out: GI

Compound: C/C1=C/C=C(\C(C)C)[C@@H](O)C[C@]2(C)O[C@@H]2CC/C(C)=C/CC1
- IC50 (HepG2 [1]): > 20 µg/mL
- iNOS protein level (% of LPS control) at 10 µM (RAW264.7 [2]): 76.2%
- inhibition of growth at 20 µg/mL (HepG2 [3]): 45.5%
- IC50 [4]: > 20 µg/mL
- IC50 (A549 [5]): > 20 µg/mL
- COX-2 protein level (% of LPS control) at 10 µM (RAW264.7 [6]): 54%
- inhibition of growth at 20 µg/mL (A549 [7]): 27.2%
- inhibition of growth at 20 µg/mL (MCF7 [8]): 33.4%
- IC50 (MCF7 [9]): > 20 µg/mL

Compound: C/C1=C/C=C(\C(C)C)CC/C(C)=C/C(O)C/C(C)=C/CC1 (stereo unspecified) [GIBBEROSENE G]
- IC50 (HepG2 [1]): > 20 µg/mL
- inhibition of growth at 20 µg/mL (HepG2 [3]): 23.3%
- IC50 [4]: > 20 µg/mL
- IC50 (A549 [5]): > 20 µg/mL
- IC50 (MCF7 [9]): > 20 µg/mL

Compound: CC(=O)O[C@@H]1/C(C)=C/C[C@H](O)/C(C)=C/CC/C(C)=C\C=C(/C(C)C)[C@H]1OC(C)=O (relative stereo) [GIBBEROSENE E]
- IC50 (HepG2 [1]): > 20 µg/mL
- inhibition of growth at 20 µg/mL (HepG2 [3]): 31.3%
- IC50 [4]: > 20 µg/mL
- IC50 (A549 [5]): > 20 µg/mL
- inhibition of growth at 20 µg/mL (A549 [7]): 25.8%
- inhibition of growth at 20 µg/mL (MCF7 [8]): 21%
- IC50 (MCF7 [9]): > 20 µg/mL

Compound: CC(=O)O[C@H]1C/C(C(C)C)=C/C=C(/C)CC/C=C(\C)CC[C@@H]2O[C@@]12C (relative stereo) [GIBBEROSENE B]
- IC50 (HepG2 [1]): > 20 µg/mL
- Activity (RAW264.7 [2]): inactive
- inhibition of growth at 20 µg/mL (HepG2 [3]): 24%
- IC50 [4]: > 20 µg/mL
- IC50 (A549 [5]): > 20 µg/mL
- Activity (RAW264.7 [6]): inactive
- inhibition of growth at 20 µg/mL (MCF7 [8]): 21.5%
- IC50 (MCF7 [9]): > 20 µg/mL

Compound: COc1cccc2c1C(=O)c1c(O)c3c(c(O)c1C2=O)C[C@@](O)(C(=O)CO)C[C@@H]3O[C@H]1C[C@H](N)[C@H](O)[C@H](C)O1 [DOXORUBICIN]
- inhibition of growth at 0.5 µg/mL (A549 [10]): 73.2%
- inhibition of growth at 0.5 µg/mL (MCF7 [11]): 51.6%
- inhibition of growth at 0.5 µg/mL (HepG2 [12]): 66.9%
- inhibition of growth at 0.5 µg/mL [13]: 66.6%

Compound: CC(=O)O[C@H]1/C=C(C(C)C)\C=C\[C@@](C)(O)CC/C=C(\C)CC[C@@H]2O[C@@]12C (relative stereo) [GIBBEROSENE D]
- IC50 (HepG2 [1]): > 20 µg/mL
- IC50 [4]: > 20 µg/mL
- IC50 (A549 [5]): > 20 µg/mL
- IC50 (MCF7 [9]): > 20 µg/mL

Compound: C/C1=C\CC[C@]2(C)O[C@H]2/C=C(\C(C)C)C[C@H](O)[C@]2(C)O[C@H]2CC1 (relative stereo) [GIBBEROSENE C]
- IC50 (HepG2 [1]): > 20 µg/mL
- IC50 [4]: > 20 µg/mL
- IC50 (A549 [5]): > 20 µg/mL
- IC50 (MCF7 [9]): > 20 µg/mL

Compound: CC(=O)O[C@@H]1/C(C)=C/CC/C(C)=C/[C@H](O)C/C(C)=C\C=C(/C(C)C)[C@H]1OC(C)=O (relative stereo) [GIBBEROSENE F]
- IC50 (HepG2 [1]): > 20 µg/mL
- IC50 [4]: > 20 µg/mL
- IC50 (A549 [5]): > 20 µg/mL
- IC50 (MCF7 [9]): > 20 µg/mL

Compound: CC(=O)O[C@H]1C2=C(C(C)C)C=C(O2)[C@@H](C)CC/C=C(\C)CC[C@@H]2O[C@]21C (relative stereo) [GIBBEROSENE A]
- IC50 (HepG2 [1]): > 20 µg/mL
- inhibition of growth at 20 µg/mL (HepG2 [3]): < 20%
- IC50 [4]: > 20 µg/mL
- IC50 (A549 [5]): > 20 µg/mL
- inhibition of growth at 20 µg/mL (MCF7 [8]): 41.3%
- IC50 (MCF7 [9]): > 20 µg/mL
